{"data": "Measured values pooled from the literature", "target": "Dual specificity tyrosine-phosphorylation-regulated kinase 2 (DYRK2, Homo sapiens, UniProt Q92630)", "Residues used in one study (Q92630 1-601)": "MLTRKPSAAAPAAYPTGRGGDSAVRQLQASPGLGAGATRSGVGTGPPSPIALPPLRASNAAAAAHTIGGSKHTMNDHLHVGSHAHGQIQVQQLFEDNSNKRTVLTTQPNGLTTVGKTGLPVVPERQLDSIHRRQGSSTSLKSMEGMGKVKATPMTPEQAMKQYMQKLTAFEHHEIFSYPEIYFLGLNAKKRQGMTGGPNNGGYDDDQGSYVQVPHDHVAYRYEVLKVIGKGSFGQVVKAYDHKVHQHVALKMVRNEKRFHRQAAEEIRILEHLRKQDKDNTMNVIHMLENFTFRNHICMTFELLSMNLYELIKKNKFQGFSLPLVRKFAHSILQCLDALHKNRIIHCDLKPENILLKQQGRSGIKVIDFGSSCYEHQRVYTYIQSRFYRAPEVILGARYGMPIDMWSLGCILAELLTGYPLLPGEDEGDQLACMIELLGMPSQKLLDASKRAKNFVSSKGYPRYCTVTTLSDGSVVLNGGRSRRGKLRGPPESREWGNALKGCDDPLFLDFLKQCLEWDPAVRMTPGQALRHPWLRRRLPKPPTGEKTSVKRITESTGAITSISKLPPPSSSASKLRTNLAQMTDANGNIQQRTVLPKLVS", "note": "Each line is one published result; the experiments were not run side by side."}
{"SMILES": "COc1cc(/C=C/C(=O)CC(=O)/C=C/c2ccc(O)c(OC)c2)ccc1O", "test": "enzyme activity, inhibitor", "setting": "1 µM", "measurement": "activity vs control", "value": "5%"}
{"SMILES": "O=C(O)c1ccc2c(c1)nc(Nc1ccc3ccccc3c1)c1ncncc12", "test": "enzyme activity, inhibitor, radiometric", "setting": "1 µM", "measurement": "remaining activity", "value": "1%"}
{"SMILES": "Cc1nc(Cc2cccc(C(F)(F)F)c2)sc1-c1ccc(C(N)=O)nc1", "test": "cell-free assay, competition with immobilised ligand", "setting": "1 µM", "measurement": "remaining binding", "value": "90%"}
{"SMILES": "O=C(O)c1ccc2c(c1)nc(Nc1cccc(F)c1)c1ncncc12", "test": "enzyme activity, inhibitor, radiometric", "setting": "1 µM", "measurement": "remaining activity", "value": "33%"}
{"SMILES": "CCCCN(CCCC)C(=O)CN1C[C@@H](c2cc(OC)c3c(c2)OCO3)[C@H](C(=O)O)[C@H]1CC(C)(C)CCC", "test": "cell-free assay, competition with immobilised ligand", "setting": "1 µM", "measurement": "remaining binding", "value": "82.9%"}
{"SMILES": "CCN(CC)CCNC(=O)c1c(C)[nH]c(/C=C2\\C(=O)Nc3ccc(F)cc32)c1C", "test": "enzyme activity, inhibitor", "setting": "0.3 µM", "measurement": "inhibition", "value": "-5%"}
{"SMILES": "CSc1cccnc1N1CCN(Cc2nc3ccccc3[nH]2)CC1", "test": "cell-free assay, competition with immobilised ligand", "setting": "1 µM", "measurement": "remaining binding", "value": "81%"}
{"SMILES": "Cn1cnc(Br)c1C1=CN(c2ncnc3[nH]cnc23)CCS1", "test": "enzyme activity, inhibitor, radiometric", "setting": "2 µM", "measurement": "inhibition", "value": "98.3%"}
{"SMILES": "FC(F)(F)Oc1cccc(-c2cnc3ccc(-c4ccncc4)nn23)c1", "test": "enzyme activity, inhibitor, radiometric", "setting": "5 µM", "measurement": "activity vs control", "value": "46%"}
{"SMILES": "O=C(O)c1ccc2c(c1)nc(NCc1ccccc1)c1ccncc12", "test": "enzyme activity, inhibitor, radiometric", "setting": "1 µM", "measurement": "remaining activity", "value": "27%"}
{"SMILES": "Cc1ccc(NC(=O)c2ccc(C)c(C(F)(F)F)c2)cc1C#Cc1nn(C2CCC(O)CC2)c2ncnc(N)c12 (stereo not shown)", "test": "cell-free assay", "setting": "10 µM", "measurement": "remaining signal", "value": "107%"}
{"SMILES": "O=C(O)c1cc(-c2ccc(C3CCNCC3)cc2)c2ccc(-c3ccc(C(F)(F)F)cc3)cc2c1", "test": "cell-free assay, competition with immobilised ligand", "setting": "1 µM", "measurement": "remaining binding", "value": "100%"}
{"SMILES": "O=C(O)c1ccc2c(c1)nc(NCc1ccccc1)c1ncncc12", "test": "enzyme activity, inhibitor, radiometric", "setting": "1 µM", "measurement": "remaining activity", "value": "37%"}
{"SMILES": "O=C1NC(=O)c2cc(Nc3ccc(F)cc3)c(Nc3ccc(F)cc3)cc21", "test": "cell-free assay", "setting": "0.5 µM", "measurement": "remaining signal", "value": "89.1%"}
{"SMILES": "NS(=O)(=O)c1cc(NC(=O)Cc2ccccc2)ccc1Oc1cccc(Cl)c1", "test": "cell-free assay, competition with immobilised ligand", "setting": "1 µM", "measurement": "remaining binding", "value": "100%"}
{"SMILES": "Cc1ccc(Nc2nccc(N(C)c3ccc4c(C)n(C)nc4c3)n2)cc1S(N)(=O)=O", "test": "enzyme activity, inhibitor", "setting": "0.3 µM", "measurement": "inhibition", "value": "-8%"}
{"SMILES": "Cc1c[nH]c2nccc(Oc3c(F)cc(Nc4cc(Cl)nc(N)n4)cc3F)c12", "test": "cell-free assay, competition with immobilised ligand", "setting": "0.1 µM", "measurement": "remaining binding", "value": "100%"}
{"SMILES": "Cn1cncc1C1=CN(c2ncnc3[nH]cnc23)CCS1", "test": "enzyme activity, inhibitor, radiometric", "setting": "2 µM", "measurement": "inhibition", "value": "91.2%"}
{"SMILES": "O=C(O)c1ccc2c(c1)nc(Nc1cccc(F)c1)c1ccncc12", "test": "enzyme activity, inhibitor, radiometric", "setting": "1 µM", "measurement": "remaining activity", "value": "13%"}
{"SMILES": "CNCc1ccccc1-c1csc([C@H](C)Nc2nc(C)nc3cc(OC)c(OC)cc23)c1", "test": "cell-free assay, competition with immobilised ligand", "setting": "1 µM", "measurement": "remaining binding", "value": "96%"}
{"SMILES": "O=C1Nc2ccc(Cl)cc2C1=Cc1cc(Cl)c(O)c(Cl)c1", "test": "cell-free assay", "setting": "0.5 µM", "measurement": "remaining signal", "value": "94%"}
{"SMILES": "O=C(NCCCC1CCCCC1)c1ccc(CNC(=O)c2cnn(-c3ccccc3)c2C(F)(F)F)cc1", "test": "cell-free assay, competition with immobilised ligand", "setting": "0.1 µM", "measurement": "remaining binding", "value": "100%"}
{"SMILES": "O=C(O)c1ccc2c(c1)nc(Nc1ccccc1)c1ncncc12", "test": "enzyme activity, inhibitor, radiometric", "setting": "1 µM", "measurement": "remaining activity", "value": "54%"}
{"SMILES": "CN1CC(Oc2cnc(C#N)cc2-c2ccn3nc(NC(=O)C4CC4)cc3c2)C1", "test": "enzyme activity, inhibitor", "setting": "1 µM", "measurement": "inhibition", "value": "3%"}
{"SMILES": "N#CCCc1ccc2c(c1)-c1[nH]c3ccc([N+](=O)[O-])cc3c1CC(=O)N2", "test": "cell-free assay", "setting": "0.5 µM", "measurement": "remaining signal", "value": "46.8%"}
{"SMILES": "COc1cccc(Nc2nc3cc(C(=O)O)ccc3c3cnccc23)c1", "test": "enzyme activity, inhibitor, radiometric", "setting": "1 µM", "measurement": "remaining activity", "value": "14%"}
{"SMILES": "C[S+]([O-])c1ccc(-c2nc(-c3ccncc3)c(-c3ccc(F)cc3)[nH]2)cc1 (stereo not shown)", "test": "cell-free assay", "setting": "0.5 µM", "measurement": "remaining signal", "value": "98.7%"}
{"SMILES": "O=C(O)c1ccc2c(c1)nc(Nc1ccccc1Cl)c1ncncc12", "test": "enzyme activity, inhibitor, radiometric", "setting": "1 µM", "measurement": "remaining activity", "value": "60%"}
